Laboratory results taken from publication PMC7941041 (Biochemistry and Biophysics Reports, 2021).
Square brackets hold non-standard residues; d marks the D form. pS = N[C@@H](COP(=O)(O)O)C(=O)O

T1: hArc-NL (residues 207–277) (Homo sapiens, UniProt Q7LC44)
T1 sequence (Q7LC44 207-277): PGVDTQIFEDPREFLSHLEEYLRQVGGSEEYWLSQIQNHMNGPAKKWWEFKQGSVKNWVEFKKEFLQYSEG

T2: hArc-CT (residues 206–396, containing both lobes) (Homo sapiens, UniProt Q7LC44)
T2 sequence (Q7LC44 206-396): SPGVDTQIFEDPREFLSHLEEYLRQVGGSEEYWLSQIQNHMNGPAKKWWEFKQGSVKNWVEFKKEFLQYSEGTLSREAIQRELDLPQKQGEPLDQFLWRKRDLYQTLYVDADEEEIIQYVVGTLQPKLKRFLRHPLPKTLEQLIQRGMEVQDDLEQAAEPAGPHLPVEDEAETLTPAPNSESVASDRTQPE

T3: human Arc N-lobe (hArc-NL, residues 207–277) (human, UniProt Q7LC44 207-277)
T3 sequence: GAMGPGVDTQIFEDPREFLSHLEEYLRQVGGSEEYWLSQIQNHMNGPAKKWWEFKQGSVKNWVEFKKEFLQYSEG

T4: human Arc C-terminal domain (hArc-CT, residues 206–396, containing both lobes) (human, UniProt Q7LC44 206-396)
T4 sequence: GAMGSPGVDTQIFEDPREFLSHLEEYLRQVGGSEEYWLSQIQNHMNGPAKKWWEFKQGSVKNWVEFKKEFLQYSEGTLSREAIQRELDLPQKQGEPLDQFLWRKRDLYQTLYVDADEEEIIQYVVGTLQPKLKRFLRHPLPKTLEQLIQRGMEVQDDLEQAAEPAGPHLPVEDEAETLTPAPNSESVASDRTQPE

B1: phosphorylated stargazin peptide pStg(phos) (peptide)
peptide: Ac-RIP[pS]YRYR-NH2
SMILES: CC[C@H](C)[C@H](NC(=O)[C@H](CCCNC(=N)N)NC(C)=O)C(=O)N1CCC[C@H]1C(=O)N[C@@H](COP(=O)(O)O)C(=O)N[C@@H](Cc1ccc(O)cc1)C(=O)N[C@@H](CCCNC(=N)N)C(=O)N[C@@H](Cc1ccc(O)cc1)C(=O)N[C@@H](CCCNC(=N)N)C(N)=O

What was measured:
[1] = target: T1, hArc-NL (residues 207–277); test: ITC analysis of peptide binding to hArc-NL; conditions: 20 mM Tris-HCl pH 7.4, 150 mM NaCl, +25 °C, one-site binding model
How it was run: (§1)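 Human Arc constructs carried a cleavable His-MBP tag and were expressed in E. coli BL21 with IPTG induction at +30 °C. They were purified by Ni-NTA and size-exclusion chromatography, and TEV cleavage left an N-terminal GAMG. Peptides were N-acetylated and C-amidated. Peptide (2.5–5.0 mM) was titrated into the cell containing protein (0.25–0.5 mM).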

[2] = target: T2, hArc-CT (residues 206–396, containing both lobes); test: ITC analysis of peptide binding to hArc-CT; conditions: 20 mM Tris-HCl pH 7.4, 150 mM NaCl, +25 °C, one-site binding model
How it was run: as §1

[3] = target: T3, human Arc N-lobe (hArc-NL, residues …); test: ITC
[4] = target: T4, human Arc C-terminal domain (hArc-CT, …); test: ITC

| Molecule | -TΔS [1] | ΔH [1] [kcal/mol] | -TΔS [2] | ΔH [2] [kcal/mol] | Kd [3] [µM] | dH [3] [kcal/mol] | Kd [4] [µM] | dH [4] [kcal/mol] |
| --- | --- | --- | --- | --- | --- | --- | --- | --- |
| Ac-MPGCFRMR-NH2 [GKAP-R5] | +4.7 kcal/mol/° | -8.2 ± 0.3 |  |  |  |  |  |  |
| Ac-TSPKFRSRNESYMRAMST-NH2 [GKAP-R4(long)] | +3.1 kcal/mol/° | -7.2 ± 0.2 | +2.2 kcal/mol/° | -6.8 ± 0.2 |  |  |  |  |
| Ac-RIPSYRYR-NH2 [pStg(wt)] | +7.0 kcal/mol/° | -13.1 ± 0.1 | +6.4 kcal/mol/° | -12.0 ± 0.2 |  |  |  |  |
| Ac-TSPKFRSR-NH2 [GKAP-R4] | +6.6 kcal/mol/° | -10.9 ± 0.4 | +2.5 kcal/mol/° | -6.8 ± 0.1 |  |  |  |  |
| Ac-RIPSYRYRYQRRSRSSSRSTE-NH2 [pStg(long)] |  |  | +14.0 kcal/mol/° | -20.2 ± 0.2 |  |  |  |  |
| Ac-RIPSYRYR-NH2 [stargazin peptide pStg(wt)] |  |  |  |  | 33.6 ± 1.1 | -13.1 ± 0.1 | 80 ± 4 | -12 ± 0.2 |
| Ac-TSPKFRSRNESYMRAMST-NH2 [long GKAP repeat 4 peptide] |  |  |  |  | 426 ± 12 | -7.2 ± 0.2 | 391 ± 18 | -6.8 ± 0.2 |
| Ac-TSPKFRSR-NH2 [GKAP repeat 4 peptide] |  |  |  |  | 714 ± 19 | -10.9 ± 0.4 | 763 ± 10 | -6.8 ± 0.1 |
| Ac-RIPSYRYRYQRRSRSSSRSTE-NH2 [long stargazin peptide pStg(long)] |  |  |  |  |  |  | 26.4 ± 1.2 | -20.2 ± 0.2 |
| B1 |  |  |  |  |  | -66.5 ± 0.6 |  |  |
| Ac-MPGCFRMR-NH2 [GKAP repeat 5 peptide] |  |  |  |  | 2390 ± 314 | -8.2 ± 0.3 |  |  |
